Data reported in ChEMBL document CHEMBL1123129, “Hypolipidemic activity of indan-1,3-dione derivatives in rodents” (J Med Chem, 1985).

Key:
[1] = molecular target: T1, 3-hydroxy-3-methylglutaryl-coenzyme A reductase (Mus musculus) (UniProt Q01237); assay: In Vivo effect for the hypolipidemic activity on HMG-CoA reductase in CF1 mice after 16 days of oral administration at a dose of 60 mg/kg; assay type: organism-based; parameters: dose 60 mg/kg
T1 sequence (whole entry): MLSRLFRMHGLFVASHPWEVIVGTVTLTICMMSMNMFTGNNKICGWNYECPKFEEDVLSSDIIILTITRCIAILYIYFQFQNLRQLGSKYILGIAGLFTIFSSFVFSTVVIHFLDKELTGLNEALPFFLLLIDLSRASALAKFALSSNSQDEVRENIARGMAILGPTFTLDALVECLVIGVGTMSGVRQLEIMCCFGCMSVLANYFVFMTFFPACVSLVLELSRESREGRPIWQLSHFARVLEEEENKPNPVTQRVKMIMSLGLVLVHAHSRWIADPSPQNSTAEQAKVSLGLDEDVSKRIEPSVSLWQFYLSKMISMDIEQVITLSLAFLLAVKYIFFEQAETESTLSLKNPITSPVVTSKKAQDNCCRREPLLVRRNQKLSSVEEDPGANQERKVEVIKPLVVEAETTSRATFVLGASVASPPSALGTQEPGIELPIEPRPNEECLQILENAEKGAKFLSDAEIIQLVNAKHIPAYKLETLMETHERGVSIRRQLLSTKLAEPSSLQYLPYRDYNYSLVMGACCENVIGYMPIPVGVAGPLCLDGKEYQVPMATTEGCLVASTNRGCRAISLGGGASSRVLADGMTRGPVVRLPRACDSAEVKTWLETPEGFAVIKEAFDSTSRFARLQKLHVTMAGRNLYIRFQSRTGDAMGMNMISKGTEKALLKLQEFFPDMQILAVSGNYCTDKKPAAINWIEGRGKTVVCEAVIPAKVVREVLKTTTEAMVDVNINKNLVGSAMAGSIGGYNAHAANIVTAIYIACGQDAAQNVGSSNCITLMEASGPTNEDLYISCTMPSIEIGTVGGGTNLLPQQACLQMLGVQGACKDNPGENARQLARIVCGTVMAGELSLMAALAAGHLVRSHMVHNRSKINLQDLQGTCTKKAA
Outline: (§1)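 CF1 male mice are dosed orally at 10–60 mg/kg per day for 16 days, with 1% CMC as the control vehicle. Liver is homogenized at 10% in 0.25 M sucrose + 0.001 M EDTA, pH 7.2. Enzymes are assayed by literature methods, with Lowry protein. Activity is given as % of control (X ± SD, N = 6), with p from Student's t test.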

[2] = molecular target: T2, ATP-citrate synthase (Mus musculus) (UniProt Q91V92); assay: In Vivo effect for the hypolipidemic activity on ATP-Citrate Lyase in CF1 mice after 16 days of oral administration at a dose of 10 mg/kg; assay type: organism-based; parameters: dose 10 mg/kg; outline: as §1
T2 sequence (whole entry): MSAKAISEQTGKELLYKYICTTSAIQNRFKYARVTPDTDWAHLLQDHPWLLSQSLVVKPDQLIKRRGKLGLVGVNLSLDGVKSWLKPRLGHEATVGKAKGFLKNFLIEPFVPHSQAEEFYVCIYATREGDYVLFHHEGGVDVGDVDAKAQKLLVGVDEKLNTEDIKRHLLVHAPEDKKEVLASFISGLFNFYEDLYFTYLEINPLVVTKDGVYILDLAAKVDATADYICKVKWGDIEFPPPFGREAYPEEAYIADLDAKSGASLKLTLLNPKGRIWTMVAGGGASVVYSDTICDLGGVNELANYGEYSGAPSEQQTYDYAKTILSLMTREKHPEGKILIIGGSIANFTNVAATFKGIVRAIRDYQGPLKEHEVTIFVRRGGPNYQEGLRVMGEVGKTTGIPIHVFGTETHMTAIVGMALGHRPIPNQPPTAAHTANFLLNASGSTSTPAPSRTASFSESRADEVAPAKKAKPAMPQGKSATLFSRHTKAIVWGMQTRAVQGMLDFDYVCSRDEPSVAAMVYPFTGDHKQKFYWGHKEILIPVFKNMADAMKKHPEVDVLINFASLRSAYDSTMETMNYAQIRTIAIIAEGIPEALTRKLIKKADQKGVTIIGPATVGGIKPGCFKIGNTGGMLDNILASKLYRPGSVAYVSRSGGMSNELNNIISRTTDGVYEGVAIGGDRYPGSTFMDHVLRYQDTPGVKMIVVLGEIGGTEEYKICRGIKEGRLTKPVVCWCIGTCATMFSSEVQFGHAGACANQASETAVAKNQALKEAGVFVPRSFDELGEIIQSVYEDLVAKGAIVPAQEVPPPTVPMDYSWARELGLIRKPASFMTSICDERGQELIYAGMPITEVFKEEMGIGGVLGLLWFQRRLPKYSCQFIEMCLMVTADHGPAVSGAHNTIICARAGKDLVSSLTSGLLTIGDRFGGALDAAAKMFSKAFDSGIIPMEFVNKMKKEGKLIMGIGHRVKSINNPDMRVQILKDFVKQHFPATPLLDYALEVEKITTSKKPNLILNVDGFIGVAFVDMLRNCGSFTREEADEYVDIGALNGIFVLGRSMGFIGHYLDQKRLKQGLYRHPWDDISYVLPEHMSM

Mus musculus [3] = species: Mus musculus; assay: In Vitro evaluation for the CF1 liver enzyme activity on Mitochondrial citrate exchange at concentration 50 uM; assay type: functional
Outline: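 Mouse liver enzymes assayed in vitro on 10% homogenates of CF1 male mouse liver, with test drug added at 50–200 μM. Each enzyme follows a published procedure. Protein is measured by Lowry. Activity is given as % of untreated control (X ± SD, N = 6).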

[4] = molecular target: Acetyl-coenzyme A synthetase, cytoplasmic (Mus musculus) (UniProt Q9QXG4); assay: In Vivo effect for the hypolipidemic activity on Acetyl-coenzyme A synthetase in CF1 mice after 16 days of oral administration at a dose of 60 mg/kg; assay type: functional, organism-based; parameters: dose 60 mg/kg; outline: as §1
Chain of Acetyl-coenzyme A synthetase, cytoplasmic (Mus musculus) (Q9QXG4 whole entry): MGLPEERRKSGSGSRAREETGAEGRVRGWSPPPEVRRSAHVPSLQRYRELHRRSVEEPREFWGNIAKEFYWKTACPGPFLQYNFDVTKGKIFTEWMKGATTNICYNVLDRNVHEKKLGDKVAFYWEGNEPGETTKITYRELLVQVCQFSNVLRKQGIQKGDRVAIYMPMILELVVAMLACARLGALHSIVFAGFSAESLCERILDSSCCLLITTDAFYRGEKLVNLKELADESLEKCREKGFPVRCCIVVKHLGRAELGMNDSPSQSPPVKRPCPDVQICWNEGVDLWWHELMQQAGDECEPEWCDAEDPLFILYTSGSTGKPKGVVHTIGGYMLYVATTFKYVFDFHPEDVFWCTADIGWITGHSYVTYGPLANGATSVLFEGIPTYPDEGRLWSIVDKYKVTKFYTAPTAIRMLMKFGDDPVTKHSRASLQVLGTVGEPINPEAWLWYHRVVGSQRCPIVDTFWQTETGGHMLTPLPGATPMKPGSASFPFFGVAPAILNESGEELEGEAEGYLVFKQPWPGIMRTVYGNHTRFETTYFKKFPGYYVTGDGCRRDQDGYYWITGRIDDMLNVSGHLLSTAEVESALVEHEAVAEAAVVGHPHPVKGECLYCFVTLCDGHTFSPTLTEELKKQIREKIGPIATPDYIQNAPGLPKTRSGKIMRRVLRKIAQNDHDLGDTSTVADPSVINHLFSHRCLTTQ

[5] = molecular target: T2, ATP-citrate synthase (Mus musculus); assay: In Vitro evaluation for the CF1 liver enzyme activity on ATP-Citrate Lyase exchange at concentration 200 uM
Outline: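 Liver was taken from CF1 male mice and made into 10% homogenates, which were incubated with test compound at 50, 100 or 200 µM. Each enzyme was assayed by its literature method, and protein was measured by Lowry. N = 6. Activity is expressed as % of untreated control ± SD.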

Mus musculus [6] = assay: Compound was evaluated for the hypolipidemic activity in CF1 male mice at a dose of 10 mg/kg orally for Serum cholesterol at 9th day.; assay type: functional; conditions: route oral
Outline: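 CF1 male mice received the agent orally in 1% CMC at 10–60 mg/kg per day. Tail-vein blood was taken on days 9 and 16. Serum cholesterol was measured by modified Liebermann–Burchard on duplicate 25-µL samples, and serum triglyceride on day 16 in duplicate 50-µL samples. Values are % of vehicle control, mean ± SD, N = 6; Student's t test.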

Mus musculus [7] = assay: Hypolipidemic activity in CF1 male mice at a dose of 20 mg/kg per day, serum triglyceride measured on the 16th day; assay type: functional
Outline: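 CF1 male mice (~30 g) were given 20 mg/kg per day ip at 11:00 a.m.; N = 6 per group. Tail-vein serum was collected in nonheparinized microcapillaries. Cholesterol was measured on days 9 and 16 by modified Liebermann–Burchard on duplicate 25 µL samples. Triglyceride was measured on day 16 in a separate group, duplicate 50 µL. Values are % control ± SD; Student's t test.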

Control [1]: 126%
Control [2]: 70%
Control [4]: 99%
Control [5]: 52%
SMILES: COc1ccc(C2C(=O)c3ccccc3C2=O)cc1 [ANISINDIONE]
Control (Mus musculus [3]): 36%
Control (Mus musculus [6]): 82%
Serum triglyceride, % of control (Mus musculus [7]): 42%
